The list is not random: actives were taken first. Their share in the collection is about 1.1%.
CaV13 ICDI inh – Disruptors of the CACNA1D IQ motif to Ca2+-dependent inactivation inhibitor domain association, primary screening, Förster resonance energy transfer in intact living …; inhibition, % at 12.3 µM; 340,000 compounds, 0.098% hits; AID 743397; HEK cells, CFP/YFP FRET ICDI-IQ, plate reader, 10 min; percent FRET-ratio fall versus neutral wells;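 active = mean replicate inhibition of at least 30% and at least 1% of replicates passing that level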
procasp3 activ – activates human procaspase-3. recombinant procaspase-3 D3A, Ac-DEVD-pNA absorbance 405 nm. activation, % at 8.5 µM. 330,000 compounds, 0.11% hits. AID 463141;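 active = activation above the mean of all tested compounds plus 3 SD, cut at about 21% in these data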
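material = Procaspase-3 D3A mutant | probe or stimulus = Ac-DEVD-pNA | compound = single dose, 8.5 µM nominal compound, 0.8% DMSO | timing = 1 h preincubation, 2 h reaction | measured by = 405 nm absorbance of p-nitroaniline, reads at 0 and 120 min | benchmarks = DMSO-only low control, 5 µM PC-3 D3A high control | repeats = singlicate, each compound tested once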
aDG glyco up – alpha-DG glycosylation activation; Pro5-aDG cells, alpha-DG glycosylation AlphaScreen (IIH6); 0% Pro5, 100% B10-LARGE cell signal; activation, % at 10 µM; 360,000 compounds, 0.22% hits;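 active = activation of at least 8% versus controls, or a plate z-score of at least 8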;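 note: Pro5 are CHO cells carrying HIG-tagged alpha-DG that lacks glycosylation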
proCasp7 act – counter-screen: procaspase-7 (human) activation; activation, % at 8.5 µM; recombinant procaspase-7, Ac-DEVD-pNA absorbance 405 nm; D23A/D198A/D206A triple mutant, cannot self-cleave; scale: DMSO 0, 5 µM enzyme 100; AID 463210; P55210; 330,000 compounds, 0.093% hits;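 active = percent activation above the screen-wide mean plus 3 SD, cut at about 25% in these data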
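Assay system: Uncleavable procaspase-7 mutant enzyme | Input: 2 µM procaspase-7 mutant as dispensed | Timing: 1 h compound preincubation, 2 h substrate cleavage, 25 °C | Repeats: One well per compound | Control set: DMSO wells as 0%, DMSO with 5 µM added PC-7 as 100% | Technique: Epi-absorbance of released pNA at 405 nm, two timepoints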
GRK2 inh – inhibitors of human GRK2 displacing RNA aptamer. P25098. bead flow cytometry, FAM-aptamer displacement from GRK2. inhibition of aptamer binding, % at 10 µM. 330,000 compounds, 0.59% hits. AID 488847;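 active = inhibition of aptamer binding above 40%, roughly 3 SD of noise, on plates passing a quality check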;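 note: median bead fluorescence of bound FAM aptamer so fluorescent compounds give negative values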
Target sequence (P25098 whole entry, looked up): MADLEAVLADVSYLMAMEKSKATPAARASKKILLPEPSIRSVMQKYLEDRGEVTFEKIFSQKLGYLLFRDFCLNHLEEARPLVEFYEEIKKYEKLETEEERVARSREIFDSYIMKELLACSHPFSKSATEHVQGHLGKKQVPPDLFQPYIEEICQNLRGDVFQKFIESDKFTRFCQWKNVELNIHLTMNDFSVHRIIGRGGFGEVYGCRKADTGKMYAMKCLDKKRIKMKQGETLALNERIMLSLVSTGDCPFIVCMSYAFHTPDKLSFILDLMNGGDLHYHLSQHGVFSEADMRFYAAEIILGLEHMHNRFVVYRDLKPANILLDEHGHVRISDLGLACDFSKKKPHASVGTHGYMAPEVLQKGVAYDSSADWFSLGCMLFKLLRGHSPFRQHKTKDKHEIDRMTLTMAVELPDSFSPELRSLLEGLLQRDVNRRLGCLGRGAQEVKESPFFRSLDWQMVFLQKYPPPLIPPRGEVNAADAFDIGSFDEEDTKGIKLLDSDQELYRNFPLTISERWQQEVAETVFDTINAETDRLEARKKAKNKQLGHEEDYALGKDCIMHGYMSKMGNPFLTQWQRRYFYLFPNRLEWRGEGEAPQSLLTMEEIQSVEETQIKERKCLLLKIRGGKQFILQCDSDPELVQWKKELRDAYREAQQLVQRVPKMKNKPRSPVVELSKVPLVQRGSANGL
T cell modulator – T cell immune modulation candidate; 330,000 compounds, 0.068% hits; AID 2052; 2C CD8+ T cell-vesicle binding, flow cytometry; active compounds read low; response (vesicle binding), % at 7 µM;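 active = response, share of CD8 T cells binding vesicles, and their 90th percentile fluorescence all below set limits, cut at about 80% in these data, passing the limit was not always enough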;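 note: values below 100% mean blocked vesicle binding to the CD8+ T cells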
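Benchmarks: naked versus QL9-loaded vesicles / Assay system: purified 2C TCR transgenic mouse naive CD8+ T cells / Technique: high-throughput flow cytometry with anti-B7-1 and anti-CD8 staining / Timing: Cell–vesicle co-incubation 1.5 h at 37 °C, staining 20 min on ice / Read-out: percent CD8+ FL2 mean versus row control / Probe or stimulus: QL9-loaded Drosophila micro-vesicles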
aDG conf – alpha-DG glycosylation activation, confirmation; shares compounds with aDG glyco up; Pro5-aDG cells, IIH6 AlphaLISA; scaled to LARGE-overexpressing B10 cells as 100%; activation, % at 10 µM (by protocol); 600 compounds, 17% hits; AID 651671;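 active = activation of at least 7% in one or more replicates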;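 note: cells exposed to compound for two days before detection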
A number is an active result; . = inactive; / = not tested or not shown.

SMILES | CaV13 ICDI inh | procasp3 activ | aDG glyco up | proCasp7 act | GRK2 inh | T cell modulator | aDG conf
CCN(C(=O)c1ccc(C(C)(C)C)cc1)c1nnc(Cn2nnc3ccccc32)s1 | . | . | 7.9 | . | . | . | .
CC(C)Cn1c(N)c(C(=O)COC(=O)c2ccc([N+](=O)[O-])o2)c(=O)n(C)c1=O | . | . | . | . | . | . | /
Cc1ccc(C)c(N2CCN(C(=O)Nc3ccc4c(c3)N(C)C(=O)CS4)CC2)c1 | . | . | 6.7 | . | . | . | .
COCCN1CCC(CNCc2cn(-c3cc(C)ccc3C)nc2-c2ccccc2)C1 (stereo not drawn) | . | . | 7.8 | . | . | . | 8.6
CC(C)[C@H](NS(=O)(=O)c1ccccc1)C(=O)OCC(=O)Nc1ccc2c(c1)OCO2 | . | . | . | . | . | . | /
COc1cccc(NC(=O)CN(C)C(=O)CCCNC(=O)c2ccc(Cl)cc2)c1 | . | . | . | . | . | . | /
Cc1ccc(N2C(=O)C3C(c4ccccc4)N4CCCN4C3(C)C2=O)cc1 (stereo not drawn) | . | . | . | . | . | . | /
Cc1cccc(Nc2nc(N)nc(CN3CCN(c4ccc(F)cc4)CC3)n2)c1 | . | . | 12 | . | . | . | .
COc1ccccc1NS(=O)(=O)c1ccc(C(=O)NCCCN2CCOCC2)cc1 | . | / | 5.0 | / | / | / | .
CN(Cc1nc2ccccc2c(=O)[nH]1)C(=O)c1ccc(S(=O)(=O)N2CCCC2)cc1 | . | . | . | . | . | . | /
COC(=O)c1cc2c(c3c4cc(C)ccc4n(S(=O)(=O)c4ccc(C)cc4)c13)C(=O)N(C)C2 | . | / | / | / | / | / | /
O=C(CN1CCOCC1)c1c[nH]c2ccccc12 | . | . | . | . | . | . | /
Clc1ccc(-c2cc(C3CCNCC3)[nH]n2)cc1 | . | . | 6.9 | . | . | . | .
CCCCN(C)c1c(C)nc2ccc(C(=O)N(C)Cc3ccco3)cn12 | . | / | . | / | / | / | /
CCC(C)Sc1nc2c(cnn2-c2ccccc2)c(=O)[nH]1 (stereo not drawn) | . | . | 7.7 | . | . | . | .
Cc1cc(C)n(-c2nc(NCCN(C)C)c3c4c(sc3n2)COC(C)(C)C4)n1 | . | . | . | . | . | . | /
C[C@H](c1ccccc1)N1C[C@@H](COCc2ccccc2)Oc2cccc(F)c2S1(=O)=O | . | / | / | / | / | / | /
CCOC(=O)c1sc2nc3c(SCC(=O)O)cc(C(=O)c4cc(F)ccc4O)cn3c(=O)c2c1C | . | . | . | . | . | . | /
CCC(c1nnnn1-c1c(C)cccc1C)N1CCN(c2ccc(C(F)(F)F)cc2[N+](=O)[O-])CC1 (stereo not drawn) | / | / | 7.6 | / | / | / | .
O=C(c1ccc2c(c1)OCO2)N(Cc1cccs1)C1(C(=O)NC2CCCCC2)CCCCC1 | . | . | 7.4 | . | . | . | .
CCCCCn1c(CN2CCN(C)CC2)nc2c1c(=O)n(C)c(=O)n2C | . | . | . | . | . | . | /
CC1(C)CC(=O)C(C=Nc2cccnc2)=C(O)C1 | . | . | . | . | . | . | /
O=C(NCCS(=O)(=O)NCC1CCCO1)c1ccccc1 (stereo not drawn) | . | . | 5.2 | . | . | . | .
Cc1cc(NC(=O)CSc2nnnn2Cc2ccccc2)no1 | . | . | . | . | . | . | /
CSc1ccccc1C(=O)Nc1cccc([N+](=O)[O-])c1 | . | . | . | . | . | . | /
SMILES | CaV13 ICDI inh | procasp3 activ | aDG glyco up | proCasp7 act | GRK2 inh | T cell modulator | aDG conf
Nc1[nH]c(C(=O)c2ccccc2)c(-c2ccccc2Cl)c1C(=O)NCCc1c[nH]c2ccccc12 | . | / | / | / | / | / | /
NC(=NC(=O)c1ccc(OC(F)(F)F)cc1)c1ccc(C(F)(F)F)cn1 | . | . | 3.8 | . | . | . | .
Cc1ccc(C(=O)Nc2cccc(-c3ccc(N4CCOCC4)nn3)c2)cc1[N+](=O)[O-] | . | . | . | . | . | . | /
CC/C(=N\NC(=S)Nc1cc(C)ccc1C)c1ccc(OC(F)F)cc1 | . | . | 5.7 | . | . | . | .
O=C(COc1ccc(-c2ccccc2)cc1)Nc1cccnc1 | . | . | 4.6 | . | . | . | .
Cc1ccccc1CSc1nnc([C@@H]2CCCN2)o1 | . | . | 4.8 | . | . | . | .
Cc1noc(/C=C/N(C)C)c1S(=O)(=O)N1CCC(C(=O)Nc2ccc(Cl)cc2)CC1 | . | . | 8.6 | . | . | . | .
NC(=O)[C@@H]1CCCN1C(=O)[C@H](CCc1ccccc1)NC(=O)[C@H]1O[C@@H](n2cnc3c(N)ncnc32)[C@H](O)[C@@H]1O | . | / | / | / | / | / | /
Brc1ccccc1OCCCCn1cnc2ccccc21 | . | . | 10 | . | . | . | .
CCc1c(C(=O)N/N=C/c2ccc(OCc3ccc(F)cc3)c(OC)c2)nnn1-c1nonc1N | . | . | 3.5 | . | . | . | .
O=C(NCCc1cn2ccccc2n1)c1cc(COc2ccc3ncccc3c2)on1 | . | . | 10 | . | . | . | .
CC(C)Oc1ccc(OCCCN2CCCCCC2)cc1 | . | . | 5.2 | . | . | . | 13
Cc1cc(C)cc(NC(=O)C2CCCN(S(=O)(=O)c3c(C)noc3C)C2)c1 (stereo not drawn) | . | . | 3.1 | . | . | / | .
C=C1[C@H](C)CN(S(=O)C(C)(C)C)[C@H]1CCO (stereo partly drawn) | . | / | / | / | / | / | /
CC[C@@H](C)[C@@H]1CN([C@@H](CN2CCC[C@H]2CN2C(N)=NC[C@H]2CC(C)C)C(C)C)C(=N)N1CCc1ccc(Cl)c(Cl)c1 | . | . | . | . | . | . | /
CC(C)N1CCc2c(sc(NC(=O)C3CCCCC3)c2C(N)=O)C1 | . | . | 8.2 | . | . | . | .
CN(Cc1cnccn1)Cc1c(C(=O)N2CCc3ccccc3C2)nc2ccc(Cl)cn12 | . | . | . | . | . | . | /
O=C(Nc1ccc(F)c(F)c1)c1ccc(F)c(S(=O)(=O)N2CCC3(CC2)OCCO3)c1 | . | . | 10 | . | . | . | .
COc1cc(NC(=O)c2c(F)c(F)c(F)c(F)c2F)c(OC)cc1Cl | . | . | 7.7 | . | . | . | .
CCN(C(=O)CC(C)C)c1nnc(Cn2nnc3ccccc32)s1 | . | . | . | . | . | . | /
Cn1ccnc1C(OC(=O)c1ccc(Cl)cc1)C(F)(F)F (stereo not drawn) | . | . | . | . | . | . | /
